Data published in ChEMBL document CHEMBL1130396, “Angiotensin analogues palmitoylated in positions 1 and 4” (J Med Chem, 1997).
Where a SMILES comes first, the peptide text is derived from it. [ ]: non-standard residue; d: D form. The star is where a group is joined. X1 = CCCCCCCCCCCCCCCC(=O)OCCC(=O)*; Palmitoyl = CCCCCCCCCCCCCCCC(=O)*; X2 = CCCCCCCCCCCCCCCCCC*; Sar = CNCC(=O)O

Key:
[1] = target: T1, Type-1 angiotensin II receptor (Oryctolagus cuniculus, UniProt P34976); experiment: Negative log of the dose of antagonist (compound) that reduces response of a double dose of […] to that of a single dose, on rabbit aorta; format: functional, tissue-based; conditions: for Kb: read-out: pA2 (converted)
T1 sequence (P34976 whole entry): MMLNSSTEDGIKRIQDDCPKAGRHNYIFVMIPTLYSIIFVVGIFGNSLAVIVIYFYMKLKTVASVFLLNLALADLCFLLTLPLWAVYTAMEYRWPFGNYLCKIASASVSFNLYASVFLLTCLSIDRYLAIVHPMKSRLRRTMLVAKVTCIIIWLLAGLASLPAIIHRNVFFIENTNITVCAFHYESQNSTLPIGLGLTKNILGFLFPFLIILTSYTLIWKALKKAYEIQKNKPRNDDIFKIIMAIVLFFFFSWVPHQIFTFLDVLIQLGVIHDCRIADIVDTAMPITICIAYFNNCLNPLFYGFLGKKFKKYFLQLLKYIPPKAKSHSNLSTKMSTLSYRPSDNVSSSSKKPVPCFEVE
How it was run: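 Rabbit thoracic aorta rings in oxygenated Krebs, pH 7.4, at 37 °C under 2 g tension were preincubated 10 min with single antagonist concentrations. Ang concentration-response curves were then run with and without antagonist. pA2 came from Schild plot, or was estimated from lower doses for long-acting analogues. Duration was followed by Ang curves at 30 min, 1.5 h and 3 h, washing every 20 min. At least three evaluations were done.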

[2] = target: T2, Type-1 angiotensin II receptor (Bos taurus, UniProt P25104); experiment: Dissociation constant for [125 I] Ang binding to type 1 Angiotensin II receptor of bovine adrenocortical membranes
T2 sequence (P25104 whole entry): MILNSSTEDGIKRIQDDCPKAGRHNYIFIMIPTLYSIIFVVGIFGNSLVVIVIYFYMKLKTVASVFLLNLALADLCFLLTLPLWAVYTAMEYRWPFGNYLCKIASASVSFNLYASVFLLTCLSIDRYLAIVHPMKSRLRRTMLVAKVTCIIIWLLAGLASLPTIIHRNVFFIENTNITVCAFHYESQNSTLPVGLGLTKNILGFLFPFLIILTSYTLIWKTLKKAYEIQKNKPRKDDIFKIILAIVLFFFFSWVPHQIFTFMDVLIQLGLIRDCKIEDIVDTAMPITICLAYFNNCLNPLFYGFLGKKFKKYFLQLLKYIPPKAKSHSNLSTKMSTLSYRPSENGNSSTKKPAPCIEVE

[3] = target: T3, Type-1 angiotensin II receptor (Oryctolagus cuniculus) (UniProt P34976); experiment: Relative affinity compared to the affinity of angiotensin II(Ang=100%) for Angiotensin II receptor, type 1 on rabbit aorta; format: tissue-based
T3 sequence (whole entry): T1 sequence (P34976 whole entry)

[4] = target: T4, Type-1 angiotensin II receptor (Bos taurus) (UniProt P25104); experiment: Relative affinity for type 1 Angiotensin II receptor of bovine adrenocortical membranes compared to angiotensin
T4 sequence (whole entry): T2 sequence (P25104 whole entry)
How it was run: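 Bovine adrenocortical membranes were incubated in 25 mM Tris/HCl (100 mM NaCl, 5 mM MgCl2, 0.2% BSA, pH 7.4) with peptide across 5 × 10^-11–10^-5 M and 30 pM [125I]Ang (final) for 45 min at 22 °C. Bound radioactivity was filtered and gamma-counted, with nonspecific binding defined by 1 µM Ang. […] At least three experiments were run in duplicate.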

[5] = species: Oryctolagus cuniculus; experiment: Negative log of the dose of agonist that produces half-maximal contraction on rabbit aorta; format: functional
How it was run: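 New Zealand rabbit thoracic aorta rings (5 mm) were held in oxygenated Krebs, pH 7.4, at 37 °C under 2 g tension and equilibrated for 90 min. Isometric contractions were recorded. Cumulative dose-response curves (5 × 10^-11–10^-5 M) were expressed as % of maximal Ang stimulation, and pD2 was taken as the negative log of the dose giving half-maximal contraction. At least three evaluations were done.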

CCCCCCCCCCCCCCCC(=O)Oc1ccc(C[C@H](NC(=O)[C@@H](NC(=O)[C@H](CCCN=C(N)N)NC(=O)CNC)C(C)C)C(=O)N[C@H](C(=O)N[C@@H](Cc2c[nH]cn2)C(=O)N2CCC[C@H]2C(=O)N[C@@H](Cc2ccccc2)C(=O)O)C(C)C)cc1 [listing 1 of 2 here] was tested, and the Kb [1] was 36.3 nM and the Kd [2] was 3.55 nM.

Work on CC(C)[C@H](NC(=O)[C@H](CCCN=C(N)N)NC(=O)[C@@H](N)CO)C(=O)N[C@@H](Cc1ccc(O)cc1)C(=O)N[C@H](C(=O)N[C@@H](Cc1c[nH]cn1)C(=O)N1CCC[C@H]1C(=O)N[C@@H](Cc1ccccc1)C(=O)O)C(C)C (H-SRVYVHPF-OH) yielded an RA [3] of 22.4, an RA [4] of 75.8 and a pD2 [5] of 7.68.

CCCCCCCCCCCCCCCC(=O)OC[C@H](NC(C)=O)C(=O)N[C@@H](CCCN=C(N)N)C(=O)N[C@H](C(=O)N[C@@H](Cc1ccc(O)cc1)C(=O)N[C@H](C(=O)N[C@@H](Cc1c[nH]cn1)C(=O)N1CCC[C@H]1C(=O)N[C@H](Cc1cccc2ccccc12)C(=O)O)C(C)C)C(C)C showed an RA [4] of 0.21, a pA2 [1] of less than 5.5 and a pKd [2] of 5.65.

For CNCC(=O)N[C@@H](CCCN=C(N)N)C(=O)N[C@H](C(=O)N[C@@H](Cc1ccc(O)cc1)C(=O)N[C@H](C(=O)N[C@@H](Cc1c[nH]cn1)C(=O)N1CCC[C@H]1C(=O)N[C@H](Cc1ccc2ccccc2c1)C(=O)O)C(C)C)C(C)C, the RA [4] was 34.7.

CC(C)[C@H](NC(=O)[C@H](CCCN=C(N)N)NC(=O)CCO)C(=O)N[C@@H](Cc1ccc(O)cc1)C(=O)N[C@H](C(=O)N[C@@H](Cc1c[nH]cn1)C(=O)N1CCC[C@H]1C(=O)N[C@@H](Cc1ccccc1)C(=O)O)C(C)C gave an RA [3] of 7.95, an RA [4] of 5.53 and a Kd [2] of 105 nM. It also gave a pD2 [5] of 7.23.

CCCCCCCCCCCCCCCC(=O)Oc1ccc(C[C@H](NC(=O)[C@@H](NC(=O)[C@H](CCCN=C(N)N)NC(=O)CNC)C(C)C)C(=O)N[C@H](C(=O)N[C@@H](Cc2c[nH]cn2)C(=O)N2CCC[C@H]2C(=O)N[C@@H](Cc2ccccc2)C(=O)O)C(C)C)cc1 [listing 2 of 2 here] gave a pD2 [5] of 7.61.

Work on CC(C)[C@H](NC(=O)[C@H](CCCN=C(N)N)NC(=O)CCO)C(=O)N[C@@H](Cc1ccc(O)cc1)C(=O)N[C@H](C(=O)N[C@@H](Cc1c[nH]cn1)C(=O)N1CCC[C@H]1C(=O)N[C@H](Cc1ccccc1)C(=O)O)C(C)C yielded an RA [4] of 0.09, a Kb [1] of 4900 nM and a Kd [2] of 6460 nM.

CC[C@H](C)[C@H](NC(=O)[C@H](Cc1ccc(O)cc1)NC(=O)[C@@H](NC(=O)[C@H](CCCNC(=N)N)NC(=O)[C@@H](N)CC(=O)O)C(C)C)C(=O)N[C@@H](Cc1cnc[nH]1)C(=O)N1CCC[C@H]1C(=O)N[C@@H](Cc1ccccc1)C(=O)O [ANGIOTENSIN II] was tested, and the RA [3] was 100, the RA [4] was 100 and the pD2 [5] was 8.33.

In the case of CCCCCCCCCCCCCCCC(=O)OCCC(=O)N[C@@H](CCCN=C(N)N)C(=O)N[C@H](C(=O)N[C@@H](Cc1ccc(O)cc1)C(=O)N[C@H](C(=O)N[C@@H](Cc1c[nH]cn1)C(=O)N1CCC[C@H]1C(=O)N[C@@H](Cc1ccccc1)C(=O)O)C(C)C)C(C)C (X1-RVYVHPF-OH), the RA [3] is reported as 0.13, the RA [4] is reported as 0.21 and the Kd [2] is reported as 2750 nM. It also gave a pD2 [5] of 5.46.

CC(=O)N[C@@H](CO)C(=O)N[C@@H](CCCN=C(N)N)C(=O)N[C@H](C(=O)N[C@@H](Cc1ccc(O)cc1)C(=O)N[C@H](C(=O)N[C@@H](Cc1c[nH]cn1)C(=O)N1CCC[C@H]1C(=O)N[C@H](Cc1cccc2ccccc12)C(=O)O)C(C)C)C(C)C gave an RA [4] of 1.78, a pA2 [1] of 6.99 and a pKd [2] of 6.49.

CC(=O)N[C@@H](CO)C(=O)N[C@@H](CCCN=C(N)N)C(=O)N[C@H](C(=O)N[C@@H](Cc1ccc(O)cc1)C(=O)N[C@H](C(=O)N[C@@H](Cc1c[nH]cn1)C(=O)N1CCC[C@H]1C(=O)N[C@@H](Cc1ccccc1)C(=O)O)C(C)C)C(C)C (Ac-SRVYVHPF-OH) gave an RA [3] of 16.2, an RA [4] of 32.4 and a Kd [2] of 17.8 nM. It also gave a pD2 [5] of 7.54.

CCCCCCCCCCCCCCCCCCOc1ccc(C[C@H](NC(=O)[C@@H](NC(=O)[C@H](CCCNC(=N)N)NC(=O)CNC)C(C)C)C(=O)N[C@H](C(=O)N[C@@H](Cc2cnc[nH]2)C(=O)N2CCC[C@H]2C(=O)N[C@@H](Cc2ccccc2)C(=O)O)C(C)C)cc1 (H-[Sar]RVY(X2)VHPF-OH) showed a Kd [2] of 1550 nM.

CCCCCCCCCCCCCCCC(=O)OC[C@H](NC(C)=O)C(=O)N[C@@H](CCCN=C(N)N)C(=O)N[C@H](C(=O)N[C@@H](Cc1ccc(O)cc1)C(=O)N[C@H](C(=O)N[C@@H](Cc1c[nH]cn1)C(=O)N1CCC[C@H]1C(=O)N[C@@H](Cc1ccccc1)C(=O)O)C(C)C)C(C)C (Ac-S(Palmitoyl)RVYVHPF-OH) gave an RA [4] of 1.17 and a pD2 [5] of less than 5.5.

CCCCCCCCCCCCCCCC(=O)Oc1ccc(C[C@H](NC(=O)[C@@H](NC(=O)[C@H](CCCN=C(N)N)NC(=O)CNC)C(C)C)C(=O)N[C@H](C(=O)N[C@@H](Cc2c[nH]cn2)C(=O)N2CCC[C@H]2C(=O)N[C@H](Cc2ccccc2)C(=O)O)C(C)C)cc1 was tested, and the RA [4] was 162.

With CCCCCCCCCCCCCCCC(=O)OC[C@H](NC(C)=O)C(=O)N[C@@H](CCCNC(=N)N)C(=O)N[C@H](C(=O)N[C@@H](Cc1ccc(O)cc1)C(=O)N[C@H](C(=O)N[C@@H](Cc1cnc[nH]1)C(=O)N1CCC[C@H]1C(=O)N[C@@H](Cc1ccccc1)C(=O)O)C(C)C)C(C)C (Ac-S(Palmitoyl)RVYVHPF-OH) the Kd [2] was 490 nM.

CCCCCCCCCCCCCCCC(=O)Oc1ccc(C[C@H](NC(=O)[C@@H](NC(=O)[C@H](CCCNC(=N)N)NC(=O)CNC)C(C)C)C(=O)N[C@H](C(=O)N[C@@H](Cc2cnc[nH]2)C(=O)N2CCC[C@H]2C(=O)N[C@H](Cc2ccc3ccccc3c2)C(=O)O)C(C)C)cc1 showed a Kb [1] of 102 nM and a Kd [2] of 224 nM.

CCCCCCCCCCCCCCCC(=O)Oc1ccc(C[C@H](NC(=O)[C@@H](NC(=O)[C@H](CCCN=C(N)N)NC(=O)CNC)C(C)C)C(=O)N[C@H](C(=O)N[C@@H](Cc2c[nH]cn2)C(=O)N2CCC[C@H]2C(=O)N[C@H](Cc2ccc3ccccc3c2)C(=O)O)C(C)C)cc1 gave an RA [4] of 2.57.

Work on CC(C)[C@H](NC(=O)[C@H](CCCNC(=N)N)NC(=O)[C@@H](N)CO)C(=O)N[C@@H](Cc1ccc(O)cc1)C(=O)N[C@H](C(=O)N[C@@H](Cc1cnc[nH]1)C(=O)N1CCC[C@H]1C(=O)N[C@@H](Cc1ccccc1)C(=O)O)C(C)C (H-SRVYVHPF-OH) yielded a Kd [2] of 7.59 nM.

Molecule CNCC(=O)N[C@@H](CCCN=C(N)N)C(=O)N[C@H](C(=O)N[C@@H](Cc1ccc(O)cc1)C(=O)N[C@H](C(=O)N[C@@H](Cc1c[nH]cn1)C(=O)N1CCC[C@H]1C(=O)N[C@@H](Cc1ccccc1)C(=O)O)C(C)C)C(C)C has a pD2 [5] of 8.57.

For CNCC(=O)N[C@@H](CCCNC(=N)N)C(=O)N[C@H](C(=O)N[C@@H](Cc1ccc(O)cc1)C(=O)N[C@H](C(=O)N[C@@H](Cc1cnc[nH]1)C(=O)N1CCC[C@H]1C(=O)N[C@H](Cc1ccc2ccccc2c1)C(=O)O)C(C)C)C(C)C, the Kb [1] was 7.94 nM and the Kd [2] was 16.6 nM.

CNCC(=O)N[C@@H](CCCN=C(N)N)C(=O)N[C@H](C(=O)N[C@@H](Cc1ccc(O)cc1)C(=O)N[C@H](C(=O)N[C@@H](Cc1c[nH]cn1)C(=O)N1CCC[C@H]1C(=O)N[C@H](Cc1ccccc1)C(=O)O)C(C)C)C(C)C gave an RA [3] of 174 and an RA [4] of 407.
